Data set [1] can be described thus: Drug metabolism rate assay. Type of data set: in vitro ADME. Particulars: human, MHCC97-H cells.
The next data set relates to E-Cadherin. The experiment in a line: AmpliSeq expression in MHCC97-H cells: E-Cadherin. Format: cell-based. The settings on record: Fig. 5B. An outline of the steps: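 MHCC97-H cells in DMEM with 10% FBS were treated with pralatrexate (2, 1, 0.5), fatostatin (1, 0.1) or BAY-876 (1, 0.1 μmol/L). RNA (10 ng) was reverse transcribed and amplified with custom AmpliSeq RNA panels. Expression was normalised to β-actin. Three replicate wells per sample; three biological replicates.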

The subject of a further data set is NICD. Nature of the data set: AmpliSeq expression in MHCC97-H cells: NICD. Type of data set: cell-based. Particulars: MHCC97-H cells with direct expression of NICD, Fig. 7.
For data set [2], the system named is MHCC97-H cells. The experiment in a line: In vivo tumor model, MHCC97-H subcutaneous tumours. On the set-up: species or system nude mice.
For another data set, the system named is miRNA-34a. Nature of the data set: AmpliSeq miRNA-34a expression in MHCC97-H cells. Type of data set: cell-based. Particulars: MHCC97-H cells with direct expression of NICD, Fig. 7. Put shortly: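 MHCC97-H cells were transduced with NICD lentivirus and cultured in DMEM with 10% FBS. RNA (10 ng) was reverse transcribed and cDNA amplified with custom AmpliSeq RNA panels to quantify miRNA-34a, normalised to β-actin. Three replicate wells per sample; three biological replicates.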

For data set [3], the system named is miRNA-34a promoter region. Nature of the data set: BSP-NGS methylation of miRNA-34a promoter in MHCC97-H cells. Type of data set: cell-based. The settings on record: MHCC97-H cells with direct expression of NICD, Fig. 7. An outline of the steps: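 Genomic DNA from NICD-lentivirus-transduced MHCC97-H cells was isolated with a kit and used for bisulfite sequencing PCR plus next-generation sequencing. The region analysed was the miRNA-34a promoter segment chr1: 9152409–9152574, which holds seven CpG sites. Methylation rates were calculated by the Ma et al. (2020) procedure.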

In a further data set the test system is Notch 1 protein and NICD. Nature of the data set: Sub-cellular fraction assay with western blot. Type of data set: cell-based. The settings on record: MHCC97-H, 2 μmol/L, 30 min, 1 h, 2 h. Put shortly:
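After treatment, cells were sonicated. Nuclei were pelleted at 800 rpm, 4 °C, ~3 min, and the cytoplasmic fraction at 12,000 rpm, 4 °C, ~10 min. Fractions were boiled ~15 min in SDS-PAGE buffer and blotted onto PVDF. One C-terminal Notch1 antibody detected full-length Notch1 (>220 kDa) and NICD (~110 kDa). β-actin and Lamin A served as cytoplasmic and nuclear markers; detection was by chemiluminescence.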
On the technique in general: In western blotting, separated proteins are transferred to a membrane and probed.

The next data set deals with miRNA-34a/Notch pathway. The experiment in a line: BSP-NGS, AmpliSeq and western blot of subcutaneous tumour tissues. Format: in vivo, nude mice. An outline of the steps:
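Female BALB/c nude mice (5-week-old, SPF) bore subcutaneous MHCC97-H tumours, one per animal, 10 per group. Pralatrexate 5 mg/kg was given by oral gavage every other day for about 15 doses. All excised tumours underwent BSP-NGS (miRNA-34a promoter methylation) and AmpliSeq (miRNA-34a expression). Tumours 2, 4 and 8 were lysed in RIPA/SDS buffer for western blot of NICD against GAPDH.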

The subject of the next data set is HCC cells. The experiment in a line: Biochemical examination of metabolic features. Type of data set: cell-based. Particulars: compared to BAY-876 or fatostatin, Fig. 6.
For data set [4], the system named is MHCC97-H cells. Nature of the data set: MTT assay, MHCC97-H cells. Format: cell-based. Particulars: Homo sapiens, MHCC97H. An outline of the steps:
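MHCC97-H cells in DMEM with 10% FBS were pretreated 6–8 h with solvent control or pralatrexate (0.5, 1, 2 μmol/L). Molecular targeted drugs were then added as a seven-point series from 10 to 0.01 for about 48 h, with drugs dissolved in DMSO and diluted in DMEM. Viability was read by MTT at OD 490 nm. Inhibition % was computed against control and IC50 fitted in GraphPad Prism.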
In general terms: Tetrazolium dyes change colour on reduction, which living cells bring about.

A further data set relates to LMC-3 cells. Nature of the data set: MTT assay, LMC-3 cells. Format: cell-based. An outline of the steps:
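LMC-3 cells in DMEM with 10% FBS were transfected with control siRNA or siDHFR. They were then exposed to graded sorafenib concentrations and assayed by MTT. Inhibition = (OD490 control − OD490 treated)/OD490 control × 100%. IC50 was fitted from dose–effect curves in GraphPad Prism.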

A further data set concerns HepG2 cells. The experiment in a line: MTT assay, HepG2 cells. The settings on record: Homo sapiens. Type of data set: cell-based. An outline of the steps: (§1)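 HCC cells were transfected with control siRNA or siRNA against DHFR. Test compound was dissolved in DMSO, diluted in DMEM and applied at a concentration series. Viability was read by MTT and OD 490 nm. Inhibition = (OD control − OD treated)/OD control × 100%. IC50 was taken from dose–effect curves.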

A further data set deals with HepG2 2.2.15 cells. The experiment in a line: MTT assay, HepG2 2.2.15 cells. Type of data set: cell-based. Particulars: Homo sapiens. Put shortly: as §1

The structures appear in SMILES notation. Entries after “also recorded” stand apart in the source; their conditions may differ. Like-named read-outs stand apart in the source and are kept apart here.

The half-life is the time needed for the level to fall by half in the phase considered. The compound `COc1cccc2c1C(=O)c1c(O)c3c(c(O)c1C2=O)C[C@@](O)(C(=O)CO)C[C@@H]3O[C@H]1C[C@H](N)[C@H](O)[C@H](C)O1` [Adriamycin, adriamycin] had a half-life at 0.3 μmol/L in data set [1] of 13.2 h.

On to `CCCc1cc(-c2nc(-c3ccc(C)cc3)cs2)ccn1` [Fatostatin, fatostatin], for which, in the data set on E-Cadherin, the E-Cadherin expression result is recorded as “enhanced the expression of E-Cadherin”.

Take `C#CCC(Cc1cnc2nc(N)nc(N)c2n1)c1ccc(C(=O)N[C@@H](CCC(=O)O)C(=O)O)cc1` (stereo partly drawn) [Pralatrexate, pralatrexate]: the “expression levels of NICD and Notch downstream factors” value with NICD was “no longer able to affect the expression levels of NICD and Notch downstream factors”. In the data set with E-Cadherin, the E-Cadherin expression entry is listed as “upregulated the expression of E-cadherin; also recorded: enhanced the expression of E-Cadherin”. In addition, the “effect of combination on antitumour activity of sorafenib” value with MHCC97-H cells [2] (5 mg/kg Pralatrexate + 0.2 mg/kg sorafenib, oral) is “significantly increase the antitumour activity of sorafenib”. The “antitumour activity / cytotoxicity, subcutaneous tumours” value with MHCC97-H cells [2] (Pralatrexate 5 mg/kg oral gavage, alone) is “did not have significant cytotoxicity and weak”. In addition, the “anti-tumour activity, subcutaneous tumours” value in the data set with MHCC97-H cells [2] (Pralatrexate higher doses (e.g. 20 mg/kg) oral gavage) is reported as “significant anti-tumour activity”. Also, the miRNA-34a expression entry with miRNA-34a is “upregulate miRNA-34a expression”. Moreover, in data set [3], the “methylation rates of miRNA-34a promoter region” value is on record as “decrease the methylation rates”. Also, in the data set on Notch 1 protein and NICD, the “Notch 1 protein expression (cytoplasm)” value is “did not affect the protein expression of Notch 1” and the “distribution of NICD in the nucleus” value is on record as “did not affect the distribution of NICD in the nucleus”. The “expression of NICD and Survivin in tumour tissue” value in the data set on miRNA-34a/Notch pathway (NICD expression restored in MHCC97-H cells, Pralatrexate 5 mg/kg) was “no longer able to inhibit the expression of NICD and Survivin”. Moreover, in the data set on miRNA-34a/Notch pathway (Pralatrexate 5 mg/kg oral), the “expression of factors related to the Notch pathway in tumour tissue” value is reported as “down-regulate the expression of factors related to the Notch pathway”, the “expression of miRNA-34a in tumour tissue” value was “up-regulate the expression of miRNA-34a” and the “methylation of the promoter region of miRNA-34a in tumour tissue” value is “inhibit the methylation of the promoter region of miRNA-34a”. In addition, in the data set with HCC cells, the “Warburg effect of HCC cells” value is “did not inhibit the Warburg effect”.

As for `Cc1c(NC(=O)c2cc(C(N)=O)nc3cc(F)ccc23)c(C(F)(F)F)nn1Cc1ccc(C#N)cc1` [BAY-876], the E-Cadherin expression entry in the data set on E-Cadherin was “enhanced the expression of E-Cadherin”.

For orientation: IC50 means the midpoint of a concentration-inhibition curve. As to `CNC(=O)c1cc(Oc2ccc(NC(=O)Nc3ccc(Cl)c(C(F)(F)F)c3)cc2)ccn1` [Sorafenib, sorafenib], the concentration for half-maximal inhibition (IC50) came out at 1110 nM with MHCC97-H cells [4] (read-out: IC50 value of sorafenib in MHCC97-H cells, Control siRNA); 1020 nM in the data set with MHCC97-H cells [4] (read-out: IC50 values of Sorafenib on MHCC97-H cells, Control group); 250 nM in the data set on MHCC97-H cells [4] (read-out: IC50 values of Sorafenib on MHCC97-H cells, DHFR + miRNA-34a); 5380 nM with MHCC97-H cells [4] (read-out: IC50 values of Sorafenib on MHCC97-H cells, DHFR overexpression); 5670 nM in the data set on MHCC97-H cells [4] (read-out: IC50 values of Sorafenib on MHCC97-H cells, siDHFR + NICD); 910 nM in the data set on LMC-3 cells (read-out: IC50 values of sorafenib on HCC cells, LMC-3 cells, control). The half-maximal inhibitory concentration (IC50) with LMC-3 cells (read-out: IC50 values of sorafenib on HCC cells, LMC-3 cells, siDHFR) came out at 25 nM; with HepG2 cells (HepG2, read-out: IC50 values of sorafenib on HCC cells, HepG2 cells, control) it was 1160 nM; with HepG2 cells (HepG2, read-out: IC50 values of sorafenib on HCC cells, HepG2 cells, siDHFR) it was 37 nM; in the data set on HepG2 2.2.15 cells (HepG2 2.2.15, read-out: IC50 values of sorafenib on HCC cells, HepG2 2.2.15 cells, control), 1250 nM; in the data set on HepG2 2.2.15 cells (HepG2 2.2.15, read-out: IC50 values of sorafenib on HCC cells, HepG2 2.2.15 cells, siDHFR), 13 nM. In addition, the half-life at 1 μmol/L in [1] is 18.8 h. The “antitumour activity, subcutaneous tumours” value in the data set with MHCC97-H cells [2] (sorafenib 0.2 mg/kg (low dose) oral gavage, alone) is “weak subcutaneous tumourigenic inhibitory activity and weak”.
